High-throughput results deposited in PubChem by several laboratories.
APOBEC3G inh = blocks human APOBEC3G single-stranded DNA deamination. inhibition, % at 20 µM. Q9HC16. recombinant A3G, ssDNA deamination FAM/TAMRA fluorescence. 330,000 compounds, 0.28% hits;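 active = inhibition of at least 40% at 20 µM, with no more than 30% in the related APOBEC3A deaminase screen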
Target sequence (Q9HC16 whole entry, looked up): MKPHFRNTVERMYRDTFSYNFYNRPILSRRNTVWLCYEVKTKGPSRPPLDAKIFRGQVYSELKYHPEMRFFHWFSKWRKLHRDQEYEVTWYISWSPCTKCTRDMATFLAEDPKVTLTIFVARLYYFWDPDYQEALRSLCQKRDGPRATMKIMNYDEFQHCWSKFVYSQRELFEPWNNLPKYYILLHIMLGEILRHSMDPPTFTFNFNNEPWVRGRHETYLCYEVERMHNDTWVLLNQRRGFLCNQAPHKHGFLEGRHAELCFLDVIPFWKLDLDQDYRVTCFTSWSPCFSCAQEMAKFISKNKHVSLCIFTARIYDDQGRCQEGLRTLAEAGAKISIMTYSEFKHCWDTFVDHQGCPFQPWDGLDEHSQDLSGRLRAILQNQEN
AHR act = human AHR activation; activation, % at 5 µM; 320,000 compounds, 2.5% hits; P35869; AHR-responsive luciferase reporter cells, luminescence; in the data active = activation above about 47%
PolyA inhibitor = yeast polyadenylation inhibition; S. cerevisiae SKY197-pL101 polyadenylation reporter, beta-gal luminescence; efflux-impaired pdr1/pdr3 knockout yeast; score 100 = 6 SD above DMSO; activity score, % at 12 µM; 300,000 compounds, 0.02% hits; AID 1875;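 active = lowest replicate activity score at least 50, where 100 means six control SD above control mean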;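 also: yeast exposed to compound for 9 h at 30 °C; higher score means more reporter readthrough which indicates perturbed polyadenylation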
Arr AP2 block = blocks beta-arrestin peptide binding to AP2 adaptin; FITC-arrestin peptide / GST-AP2 beads, flow cytometry; AP2 beta2 appendage carries R879A mutation; inhibition, % at 10 µM; 340,000 compounds, 0.31% hits;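 active = inhibition above a set limit, near 3 SD of compounds lacking own fluorescence, cut at about 54% in these data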
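Test system: GST-tagged AP2 beta2-adaptin appendage (R879A) on 4 µm glutathione beads; also added: fluorescein-tagged arrestin peptide at 50 nM final; timing: 12 min plus 1 h, RT; signal: flow cytometry, FL1 (488/535 nm); read-out: percent drop in bead-associated FITC signal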
UCH37 inh = human UCH37 deubiquitinating enzyme inhibition; Q9Y5K5; 330,000 compounds, 0.33% hits; purified proteasome/UCH37, Ub-AMC cleavage fluorescence; inhibition, % (no concentration beside the values);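 active = mean inhibition over replicate wells above about 20%, limit read from the data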
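Schedule: 30 min plus 25 min, room temperature / Material: human UCH37 within purified proteasomes / Technique: AMC fluorescence intensity at 355/460 nm / Buffer or medium: pH 7.4 Tris-HCl (50 mM) with ovalbumin, ATP-MgCl2, DTT / Controls: wells without proteasome as full block, compound-free enzyme plus substrate as uninhibited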
APOBEC3A inh = human APOBEC3A DNA deaminase inhibition | recombinant A3A, FAM/TAMRA ssDNA deamination fluorescence | inhibition, % at 20 µM | P31941 | AID 493011 | 330,000 compounds, 0.41% hits;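 active = at least 40% inhibition at 20 µM here, with at most 30% in a related deaminase screen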
Target sequence (P31941 whole entry, looked up): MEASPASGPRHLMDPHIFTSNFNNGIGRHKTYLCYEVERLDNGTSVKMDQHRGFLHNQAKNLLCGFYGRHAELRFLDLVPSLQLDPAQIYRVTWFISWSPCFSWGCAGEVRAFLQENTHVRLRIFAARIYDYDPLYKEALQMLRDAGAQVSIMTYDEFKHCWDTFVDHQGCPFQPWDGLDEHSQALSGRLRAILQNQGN
APOBEC3A confirm = APOBEC3A (human) deaminase inhibition, confirmed; shares compounds with APOBEC3A inh; 1,400 compounds, 63% hits; inhibition, % at 20 µM; recombinant A3A, ssDNA deaminase UDG fluorescence assay;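 active = inhibition reaching a set limit, 80% of the first screen's cutoff, at 20 µM in any replicate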
UDG A3A counter = inhibits UDG, flagging false APOBEC3A inhibitors; shares compounds with APOBEC3A inh; UDG counterscreen, FAM/TAMRA uracil oligo fluorescence; inhibition, % at 20 µM; 1,000 tested, under 10 active; call rule not given here
Hits are given with their value; – = inactive; · = no result shown. Sampled rows, rich in hits. Any-hit rate of the full collection: about 3.4%.

SMILES	APOBEC3G inh	AHR act	PolyA inhibitor	Arr AP2 block	UCH37 inh	APOBEC3A inh	APOBEC3A confirm	UDG A3A counter
COc1ccc(NC(=O)COc2ccc(/C=C/c3cc[n+](C)cc3)cc2OC)cc1	–	–	–	–	–	52	76	–
CCc1ccc(NC(=O)c2cnn(-c3ccccc3)c2C)cc1	–	–	–	–	–	–	·	·
COCc1cc(=O)[nH]c(N=C(N)Nc2cccc(C)c2)n1	·	·	·	·	–	·	·	·
O=C(CCCCC(=O)OC1CCCCC1)OC1CCCCC1	·	·	·	–	–	·	·	·
CC(C)n1nnnc1SCC(=O)NCc1ccc2c(c1)OCO2	–	–	–	–	–	–	·	·
S=C(Nc1ccc(Cl)cc1)c1nc2ccccc2[nH]1	–	–	–	–	–	–	·	·
Cc1nnc(SC(C)C(=O)Nc2nccs2)s1 (stereo unspecified)	–	–	·	–	–	71	–	·
O=C(CN1C(=O)S/C(=C\c2ccc(-c3cc(C(=O)O)ccc3Cl)o2)C1=O)Nc1ccc2c(c1)OCO2	–	·	·	–	·	50	–	–
CCn1c(C)cc(/C=C2\NC(=O)N(CC(=O)Nc3ccc(F)cc3)C2=O)c1C	–	–	–	–	–	66.0	74.1	–
N#Cc1nc(-c2ccc(OCc3ccc(Cl)cc3)cc2)oc1NCCCn1ccnc1	–	–	–	–	–	–	·	·
CC(=NNC(=O)CCC(=O)NCc1ccccc1)c1ccco1	·	·	·	·	–	·	·	·
O=C(N/N=C/c1cccs1)c1cc(-c2ccc3ccccc3c2)n[nH]1	–	–	–	–	·	–	·	·
Clc1ccc(-c2nnc(-c3ccccc3)c(-c3ccccc3)n2)cc1	–	–	–	–	–	–	·	·
CC(=NNC(=O)c1cccs1)c1cccc(NC(=O)C2CC2)c1	·	·	·	·	–	·	·	·
O=C(CSc1ncccn1)N1CCN(C(c2ccccc2)c2ccccc2)CC1	–	–	–	–	–	47	70	–
COc1ccccc1N1C(=N)S/C(=C\c2ccc(-c3ccccc3C(=O)O)o2)C1=O	–	–	–	–	–	44	32	–
O=C(CC(=O)Nc1ccccc1C(F)(F)F)Nc1ccccc1C(F)(F)F	–	–	–	–	–	–	·	·
C=CCNC(=O)c1ccccc1NC(=O)C1CCN(S(=O)(=O)c2ccc(SC)cc2)CC1	–	–	–	–	–	43.6	59.7	–
O=C(NN=Cc1ccccn1)c1cc(-c2cccc3ccccc23)n[nH]1	·	·	·	·	–	·	·	·
Clc1ccc(-c2csc(N3CCN(c4ccccc4)CC3)n2)cc1	–	–	–	–	–	–	·	·
CC(NC(=O)c1ccccc1Cl)C(=O)NCc1cccs1 (stereo unspecified)	–	·	·	–	–	–	·	·
CC(C)(C)c1cc(C(=O)NNC(=O)Nc2ccccc2)n(Cc2ccccc2)n1	–	–	–	–	–	61.1	–	–
Cc1cccc(C)c1NC(=O)CSc1nnc(NC(=O)c2ccccc2C(=O)O)s1	–	–	–	–	–	63.8	–	·
Cc1cc(Br)ccc1NC(=O)c1ccco1	–	–	–	–	–	–	·	·
CCOc1cc(C2C3=C(CC(C)(C)CC3=O)N(CCOC)C3=C2C(=O)CC(C)(C)C3)ccc1OC	–	–	–	–	–	49	–	·
SMILES	APOBEC3G inh	AHR act	PolyA inhibitor	Arr AP2 block	UCH37 inh	APOBEC3A inh	APOBEC3A confirm	UDG A3A counter
CCOc1ccc(N(CC(=O)NN=Cc2ccc(OC(C)C)cc2)S(C)(=O)=O)cc1	·	·	·	·	–	·	·	·
COc1ccc(CCCC(=O)NC2CCCCC2C)c(C)c1 (stereo unspecified)	–	–	–	–	–	71	71	–
COc1ccc(C(=O)N2CCc3cc(OC)c(OC)cc3C2c2ccc(OC)c(OC)c2)cc1OC (stereo unspecified)	–	·	–	–	–	59	–	–
CC(=O)c1ccc[n+](CC(=O)NC(C)c2ccccc2)c1 (stereo unspecified)	–	–	–	–	–	62	64	–
COc1ccc(CC(=O)N/N=C/c2ccc(-c3cccc(C(=O)O)c3)o2)cc1OC	–	–	–	–	·	41.8	–	·
COc1ccc(CCCC(=O)NCCc2ccccc2)c(C)c1	–	·	–	–	–	41	–	·
Cc1ccccc1Cn1c(-c2ccc(=O)[nH]c2)nc2ccccc21	–	–	–	–	–	–	·	·
COc1ccc(C=NNC(=O)c2sccc2C)cc1Cn1nc(C)cc1C	·	·	·	·	–	·	·	·
CSc1ccc(S(=O)(=O)N2CCC(C(=O)NCc3ccccn3)CC2)cc1	–	–	–	–	–	59.5	53.2	–
CCNC(=O)Cn1cc(C#N)c2ccccc21	–	–	–	–	–	53	–	·
COc1ccc(NN=C(C)C(=NO)C(=O)Nc2ccccc2)cc1	·	·	·	·	–	·	·	·
COc1ccc(C=NNC(=O)Cn2cnc3c2c(=O)n(C)c(=O)n3C)c(OC)c1OC	·	·	·	·	–	·	·	·
CC(=NOCC(=O)NCCCCCCNC(=O)CON=C(C)c1cccs1)c1cccs1	·	·	·	·	–	·	·	·
CCOC(=O)NN=Cc1cc(C)n(-c2ccccc2)c1C	·	·	·	·	–	·	·	·
O=C(O)CC(NC(=O)CCc1ccccc1)c1ccc(Cl)cc1 (stereo unspecified)	–	–	–	–	–	–	·	·
O=C(c1cccc(S(=O)(=O)NCc2ccc3c(c2)OCO3)c1)N1CCCC1	–	–	·	–	–	89	–	–
CCOC(=O)C=c1sc2n(c1=O)CCN=2	·	·	·	·	–	·	·	·
COCCCNC(=O)c1ccccc1N(Cc1ccccc1)S(=O)(=O)c1ccccc1	–	–	–	–	–	54.6	–	·
COc1ccc(NC(=O)COc2ccc(/C=C/c3cccc[n+]3C)cc2OC)cc1	–	–	–	–	–	86	75	–
CC(=O)Nc1ccc2c(COC(=O)CC3Sc4ccccc4NC3=O)cc(=O)oc2c1 (stereo unspecified)	–	–	–	–	–	50.0	50.9	–
O=C(N/N=C\c1cc2c(cc1[N+](=O)[O-])OCO2)c1cccs1	–	·	·	–	·	–	·	·
Cc1ccc(C=NNC(=O)c2nnn(-c3nonc3N)c2C(C)C)s1	·	·	·	·	–	·	·	·
COc1ccc(C=NNC(=O)CN2CCN(Cc3ccccc3)CC2)cc1Br	·	·	·	·	–	·	·	·
CC(CC(=O)Nc1ccc(N(C)C)cc1)=NNC(=O)c1ccccc1F	·	·	·	·	–	·	·	·
O=C(CN1CCCc2ccccc21)NN=Cc1ccc(F)cc1F	·	·	·	·	–	·	·	·
SMILES	APOBEC3G inh	AHR act	PolyA inhibitor	Arr AP2 block	UCH37 inh	APOBEC3A inh	APOBEC3A confirm	UDG A3A counter
Cc1cc(C)nc(/N=C2/NC(=O)CS2)n1	–	–	–	–	–	63.8	–	–
N#CC1(NC(=O)COc2ccc(S(=O)(=O)N3CCCC3)cc2[N+](=O)[O-])CCCCC1	–	–	–	–	–	51.2	–	·
Cc1ccc(C(=O)ON=Cc2c(C)nn(C)c2Cl)cc1	·	·	·	·	–	·	·	·
COc1ccc(C=NN=C2SC(CC(=O)O)C(=O)N2c2ccc(O)cc2)cc1 (stereo unspecified)	·	·	·	·	–	·	·	·
CN(CC(=O)Nc1c(Cl)cccc1Cl)C(=O)CNC(=O)c1ccc2ccccc2c1	–	–	–	–	–	42	–	–
COc1ccccc1C(=O)NC(=O)CSc1nc2nc(C)cc(C)n2n1	–	–	·	–	–	–	·	·
